Measured values as given in ChEMBL document CHEMBL3797060, “Discovery of 5-Chloro-1-(5-chloro-2-(methylsulfonyl)benzyl)-2-imino-1,2-dihydropyridine-3-carboxamide (TAK-259) as a Novel, Selective, and Orally Active α1D Adrenoceptor Antagonist with Antiurinary Frequency Effects: Reducing Human Ether-a-go-go-Related Gene (hERG) Liabilities” (J Med Chem, 2016).

Assays:
[1] = target: Voltage-gated inwardly rectifying potassium channel KCNH2 (Homo sapiens, UniProt Q12809); test: Inhibition of human ERG channel expressed in CHO cells assessed as peak tail current at 10 uM incubated for 5 mins by patch-clamp assay; type: cell-based; conditions: cho, 5 min, 10 µM
Sequence of Voltage-gated inwardly rectifying potassium channel KCNH2 (Q12809 whole entry): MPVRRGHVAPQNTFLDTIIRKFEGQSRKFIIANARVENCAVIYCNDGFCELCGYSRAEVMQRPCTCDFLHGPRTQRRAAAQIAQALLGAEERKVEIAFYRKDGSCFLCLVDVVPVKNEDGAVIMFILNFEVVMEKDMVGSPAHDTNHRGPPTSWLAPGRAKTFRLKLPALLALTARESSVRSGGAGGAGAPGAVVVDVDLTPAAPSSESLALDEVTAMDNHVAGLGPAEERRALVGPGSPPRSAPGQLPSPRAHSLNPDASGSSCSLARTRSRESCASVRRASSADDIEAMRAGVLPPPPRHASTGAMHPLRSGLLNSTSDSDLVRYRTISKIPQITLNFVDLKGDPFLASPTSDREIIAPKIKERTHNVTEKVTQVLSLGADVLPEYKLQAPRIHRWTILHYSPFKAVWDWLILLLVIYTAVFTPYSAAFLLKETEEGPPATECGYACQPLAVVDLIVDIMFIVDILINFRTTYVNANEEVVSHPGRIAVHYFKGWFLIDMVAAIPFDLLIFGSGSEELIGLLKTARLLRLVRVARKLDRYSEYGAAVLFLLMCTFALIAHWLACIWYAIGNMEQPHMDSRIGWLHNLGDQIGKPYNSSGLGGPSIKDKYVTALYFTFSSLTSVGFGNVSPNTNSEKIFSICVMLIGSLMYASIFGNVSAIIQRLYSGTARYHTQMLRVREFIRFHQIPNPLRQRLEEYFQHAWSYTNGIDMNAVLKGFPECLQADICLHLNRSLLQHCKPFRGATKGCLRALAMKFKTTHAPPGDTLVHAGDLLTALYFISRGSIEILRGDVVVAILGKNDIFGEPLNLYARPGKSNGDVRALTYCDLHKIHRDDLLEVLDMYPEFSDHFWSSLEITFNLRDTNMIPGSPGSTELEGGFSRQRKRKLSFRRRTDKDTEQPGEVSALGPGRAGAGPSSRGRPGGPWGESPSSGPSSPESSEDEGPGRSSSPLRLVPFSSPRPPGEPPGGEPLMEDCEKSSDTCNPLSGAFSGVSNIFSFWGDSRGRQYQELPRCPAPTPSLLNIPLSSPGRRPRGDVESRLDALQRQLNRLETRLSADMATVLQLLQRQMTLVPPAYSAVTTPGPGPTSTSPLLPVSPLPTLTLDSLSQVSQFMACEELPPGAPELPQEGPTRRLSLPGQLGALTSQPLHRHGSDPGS
Procedure, shortened: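 CHO cells stably expressing hERG, grown at 32 °C, 5% CO2 in Ham's F-12 with 10% FBS and 500 µg/mL Geneticin. Population patch clamp with PBS (Ca/Mg) outside, KCl/MgCl2/EGTA/HEPES pH 7.3 inside, amphotericin B perforation. Holding −80 mV, step to 40 mV 2 s, then −50 mV 2 s. Peak tail current taken before and after 5 min compound exposure, inhibition = 100 − post/pre×100, n = 3 or 4.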

[2] = Permeability of compound at pH 7.4 by PAMPA; type: ADME; conditions: read-out: permeability
[3] = Clearance in human liver microsomes at 1 uM after 15 to 30 mins by LC/MS/MS analysis; type: ADME; conditions: read-out: CLH
Procedure, shortened: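 Incubated with 0.2 mg/mL microsomal protein in 50 mM potassium phosphate, pH 7.4. Reaction started with an NADPH-generating system (MgCl2, glucose-6-phosphate, β-NADP+, G6P dehydrogenase). Stopped with acetonitrile at 15 and 30 min, then analysed for remaining compound. Metabolic velocity taken as the slope of the concentration-time plot.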

[4] = target: CYP3A4 (Homo sapiens, UniProt P08684); test: Reversible inhibition of CYP3A4 in human liver microsomes at 10 uM using midazolam as substrate incubated for 10 mins by LC/MS/MS analysis; type: ADME; conditions: probe midazolam
Sequence of CYP3A4 (P08684 whole entry): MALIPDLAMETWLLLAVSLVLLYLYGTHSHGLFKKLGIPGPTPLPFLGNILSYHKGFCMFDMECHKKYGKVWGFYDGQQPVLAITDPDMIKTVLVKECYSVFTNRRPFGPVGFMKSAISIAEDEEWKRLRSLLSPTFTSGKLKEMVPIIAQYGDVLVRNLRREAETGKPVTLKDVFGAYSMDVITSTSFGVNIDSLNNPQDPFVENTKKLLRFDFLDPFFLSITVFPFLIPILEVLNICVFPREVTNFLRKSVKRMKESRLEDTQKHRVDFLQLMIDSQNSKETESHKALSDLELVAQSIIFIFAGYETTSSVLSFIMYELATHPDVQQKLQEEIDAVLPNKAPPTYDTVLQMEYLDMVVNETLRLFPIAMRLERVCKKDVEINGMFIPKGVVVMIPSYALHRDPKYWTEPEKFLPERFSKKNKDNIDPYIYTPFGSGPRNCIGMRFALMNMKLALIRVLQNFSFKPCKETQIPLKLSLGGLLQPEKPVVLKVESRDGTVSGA
Procedure, shortened: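 Midazolam incubated with 0.1 mg/mL microsomes and test compound at 37 °C. Stopped with acetonitrile/water and centrifuged. 1'-Hydroxymidazolam peak measured in the supernatant.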

Cl.N=c1c(C(N)=O)cc(Cl)cn1Cc1cccc(Cl)c1
inhibition (INH) [1]: 47%
Papp [2]: 11.6 ×10⁻⁶ cm/s
microsomal CLint at 1 µM [3]: 3 µL/min/mg
inhibition at 10 min, 10 µM [4]: -1.6%
